Experimental data gathered from unrelated publications.
Read-out: cell growth or viability

Nc1c(C(=O)NCc2ccc(F)cc2)sc2nc(-c3ccccc3)ccc12
IC50 (HepG2; 72 h): > 100 µM

O=C1[O][Pt]2([NH][C@@H]3CCCC[C@H]3[NH]2)[O]C1=O
IC50 (THLE3; imaging; 72 h): 32.2 µM

O=C(Nc1ccc(Cl)cc1)Nc1cccc(-c2cn(Cc3ccc(Br)cc3)nn2)c1
viability (Huh-7; CCK-8; 50 µM; 48 h): 60.5%

Cc1cccc(F)c1NC(=N)CC(O)c1cc2c(F)cc(F)cc2c2cc(C(F)(F)F)ccc12 (stereo not drawn)
IC50 (HepG2; neutral red; 24 h): 22.8 µM

N.N.[Cl][Pt][Cl]
inhibition (Ramos; ATP luminescence; 10 µM; 72 h): 100%

COc1ccc(-c2cc(C(F)(F)F)c3c(N)c(C(=O)NC4CC4)sc3n2)cc1
IC50 (HepG2; 72 h): > 100 µM

N=C(CC(O)c1cc2c(F)cc(F)cc2c2cc(C(F)(F)F)ccc12)Nc1ccc(N2CCC(F)(F)CC2)cc1 (stereo not drawn)
IC50 (HepG2; neutral red; 24 h): 53.8 µM

CN(C)C(=O)c1sc2nc(-c3ccccc3)ccc2c1N
IC50 (HepG2; 72 h): > 100 µM

N=C(CC(O)c1cc2c(F)cc(F)cc2c2cc(C(F)(F)F)ccc12)Nc1cc(F)c(F)c(F)c1 (stereo not drawn)
IC50 (HepG2; neutral red; 24 h): 18.3 µM
